The values below come from article PMC3942533 (Journal of medicinal chemistry, 2013).

Counter-ions that a name gives are not always drawn. Like-named read-outs stand apart in the source and are kept apart here.

Data set [1] deals with mouse vas deferens (δ). The data set can be described thus: MVD isolated tissue bioassay. Format: biochemical. The following applies: read-out: MVD (δ) IC50; 50% inhibition of muscle contraction, n = 4, ±SEM.
Data set [2] deals with guinea pig ileum/longitudinal muscle myenteric plexus (μ). The experiment in a line: GPI isolated tissue bioassay. Type of data set: biochemical. The following applies: for IC50: read-out: GPI (μ) IC50, 50% inhibition of muscle contraction, n = 4, ±SEM.
The subject of the next data set is mouse hot plate. The experiment in a line: Hot plate antinociception test. Type of data set: in vivo. To be noted: mice, icv 0.6 nmol, 30 and 45 min after administration. The gist of the method: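 Mice received the test compound locally (icv, 0.6 nmol) or systemically (iv, 3000 nmol) and were assessed on the hot plate, with morphine as a reference. Antinociception expressed as % MPE over time and reported as mean ± SEM. Compared with vehicle-treated animals by two-way ANOVA and Bonferroni post hoc tests; significance P < 0.05.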

Data set [3] can be described thus: Enzymatic stability in human plasma. Type of data set: in vitro ADME. To be noted: 37 °C, compared with Biphalin. The procedure, abridged:
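Test compound incubated in human plasma at 37 °C, with stability followed as a curve over time. Three independent experiments (n = 3), reported as mean ± SEM. Groups compared by two-way ANOVA with Bonferroni post hoc comparisons.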

Data set [4] concerns mouse vas deferens (δ). The following applies: read-out: MVD (δ) IC50; ±SEM; ref [1b] and [13]; cited from earlier work.
The test system of data set [5] is guinea pig ileum/longitudinal muscle myenteric plexus (μ). To be noted: read-out: GPI (μ) IC50; ±SEM; ref [1b] and [13]; cited from earlier work.

The IC50 is the point on the concentration scale where inhibition reaches its midpoint. Take `C[C@@H](NC(=O)[C@@H](N)Cc1ccc(O)cc1)C(=O)NCC(=O)N[C@H](CC(=O)NNC(=O)C[C@H](Cc1ccccc1)NC(=O)CNC(=O)[C@@H](C)NC(=O)[C@@H](N)Cc1ccc(O)cc1)Cc1ccccc1` [Compound 1, 2 TFA·(Tyr-D-Ala-Gly-hβ^3Phe-NH)2]: the IC50 came to 33 ± 9.4 nM with mouse vas deferens (δ) [1] and 50 ± 6.5 nM in data set [2]. The “MPE (antinociceptive effect)” value with mouse hot plate is 100%. In data set [3], the “enzymatic stability, remaining parent compound versus time” value was “increased stability”.

Turning to `C[C@@H](NC(=O)[C@@H](N)Cc1ccc(O)cc1)C(=O)NCCC(=O)N[C@@H](Cc1ccccc1)C(=O)NNC(=O)[C@H](Cc1ccccc1)NC(=O)CCNC(=O)[C@@H](C)NC(=O)[C@@H](N)Cc1ccc(O)cc1` [Compound 2, 2 TFA·(Tyr-D-Ala-βAla-Phe-NH)2], the IC50 in the data set with mouse vas deferens (δ) [1] was determined as 1300 ± 221 nM. Moreover, the “GPI (μ) inhibition at fixed concentration” value in data set [2] (at 1 μM) stood at 9.2% at 1 μM. In addition, in data set [2] (ratio), the “IC50 (GPI)/IC50 (MVD)” value is on record as over 0.75.

Turning to `C[C@@H](NC(=O)C[C@@H](N)Cc1ccc(O)cc1)C(=O)NCC(=O)N[C@@H](Cc1ccccc1)C(=O)NNC(=O)[C@H](Cc1ccccc1)NC(=O)CNC(=O)[C@@H](C)NC(=O)C[C@@H](N)Cc1ccc(O)cc1` [Compound 4, 2 TFA·(hβ^3Tyr-D-Ala-Gly-Phe-NH)2], the IC50 in the data set with mouse vas deferens (δ) [1] was 710 ± 97 nM; in data set [2] it was 670 ± 139 nM.

With Biphalin [Bph], the IC50 in the data set with mouse vas deferens (δ) [4] was 2.7 ± 1.5 nM; in data set [5] it was 8.8 ± 0.3 nM.
